Screening data from PubChem.
NPY-Y1 antag: NPY-Y1 receptor antagonists, primary screen, cell-based; Neuropeptide Y receptor type 1 (Homo sapiens), P25929; HEK293-CNG Y1 cells, membrane potential fluorescence; NPY at EC95, then isoproterenol; inhibition, % at 3.6 µM; 200,000 tested, 1% active;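 active means inhibition above the campaign mean inhibition of all tested compounds plus 3 SD, cut at about 20% in these data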;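 further: 0% = DMSO wells given NPY plus isoproterenol and 100% = isoproterenol alone without NPY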
Target sequence (P25929 whole entry, looked up): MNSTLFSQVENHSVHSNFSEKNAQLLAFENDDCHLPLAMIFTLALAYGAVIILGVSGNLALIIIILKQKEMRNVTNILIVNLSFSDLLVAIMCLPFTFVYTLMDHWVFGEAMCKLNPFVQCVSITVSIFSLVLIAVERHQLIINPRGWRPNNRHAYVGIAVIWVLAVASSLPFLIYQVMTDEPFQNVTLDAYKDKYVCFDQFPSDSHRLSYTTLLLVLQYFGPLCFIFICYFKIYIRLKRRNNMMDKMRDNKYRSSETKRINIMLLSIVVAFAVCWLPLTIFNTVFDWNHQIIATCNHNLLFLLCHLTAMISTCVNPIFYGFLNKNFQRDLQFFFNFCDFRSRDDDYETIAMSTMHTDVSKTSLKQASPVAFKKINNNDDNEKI
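System: HEK293 cells with Y1 receptor plus CNG channel / Probe or stimulus: NPY 25 nM then isoproterenol 1 µM plus Ro 20-1724 25 µM / Compound: one concentration, 3.6 µM, in 0.4% DMSO / Schedule: compound incubation 1 h at room temperature, readout 45 min post-stimulation / Measured by: membrane potential fluorescence / Read-out: % inhibition of NPY effect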
NPY2 pot ag: NPY-Y2 potentiators or agonists, primary screen, cell-based; 220,000 tested, 0.45% active; AID 1359, 2008; cells expressing NPY-Y2, potentiator/agonist read-out; activation, % at 3.6 µM; in the data active means activation above about 27%;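 further: cells stimulated with NPY near EC25 plus isoproterenol at EC100; 0% = vehicle plus submaximal agonist and 100% = vehicle plus saturating agonist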
NPY Y2 blocker: NPY-Y2 receptor antagonists, primary screen, cell-based | Neuropeptide Y receptor type 2 (Homo sapiens), P49146 | 140,000 tested, 0.99% active | NPY-Y2 expressing cells, antagonist mode | inhibition, % at 2.7 µM | AID 793, 2007; in the data active means inhibition above about 17%;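 further: 0% = vehicle with agonist challenge and 100% = reference antagonist with challenge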
NPY1 pot ag: NPY-Y1 receptor potentiators or agonists, primary screen, cell-based; activation, % at 3.6 µM; NPY-Y1 expressing cells, potentiator/agonist activation; Neuropeptide Y receptor type 1 (Homo sapiens), P25929; 220,000 tested, 0.37% active; in the data active means activation above about 33%, passing the limit was not always enough;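 further: cells stimulated with NPY at EC10 then isoproterenol at EC100; 0% = low agonist plus stimulus and 100% = saturating agonist plus stimulus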
PGE2 EP2 inh: human EP2 receptor antagonists, primary screen, TR-FRET cAMP, C6 glioma cells; Prostaglandin E2 receptor EP2 subtype (Homo sapiens), P43116; C6 glioma cells expressing human EP2; cells stimulated with saturating PGE2; inhibition, % at 25 µM; 260,000 tested, 0.52% active;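 active means percent inhibition above 40 after rounding to a whole number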;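 further: rat C6 glioma host cells with rolipram phosphodiesterase inhibitor present; the protocol text gives 20 µM as final concentration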
EP2 mod: EP2 receptor modulators, cAMP readout, primary screen, cell-based, HTRF cAMP, PGE2 stimulation; EP2-expressing cells, cAMP HTRF FRET, PGE2 co-stimulation; induction, % at 25 µM; 260,000 tested, 0.83% active; AID 940, 2007;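 active means compounds whose cAMP rise, as percent of the full-agonist control response, exceeds 60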;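 further: rat C6 glioma line stably carrying human EP2 under a CMV promoter; the protocol text gives 20 µM as final concentration; 100% = response of wells given 1 µM PGE2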
* hit, by the source's call; ! = a repeat was not active. Shown are actives, neighbours in structure and some others; about 2.8% of the full set was active somewhere.

Cc1ccc(NS(=O)(=O)c2cc(C(=O)NCc3ccccn3)ccc2Cl)cc1 was read as NPY-Y1 antag 3, NPY2 pot ag -5, NPY Y2 blocker 3, NPY1 pot ag 5, PGE2 EP2 inh 12 and EP2 mod -33.
`COc1ccc(S(=O)(=O)N2CCCC(C(=O)N(Cc3cccs3)C3CC3)C2)cc1` (centres undefined) gave PGE2 EP2 inh 8 and EP2 mod 1.
For Cc1ccc(C(=O)O/N=C2\CCSc3ccc(C)cc32)cc1 the results were NPY-Y1 antag 23*, NPY2 pot ag -12, NPY Y2 blocker 21*, NPY1 pot ag -9, PGE2 EP2 inh 5 and EP2 mod 27.
COc1ccc(C)cc1NC(=O)CNc1ccccc1CN(C)C1CCCCC1 was read as NPY-Y1 antag 12, NPY2 pot ag -7, NPY1 pot ag 7, PGE2 EP2 inh 3 and EP2 mod 50.
Screening CN(C)S(=O)(=O)N1CCC(c2ccc(F)cc2)C(COc2ccc3c(c2)OCO3)C1 (centres undefined) returned NPY-Y1 antag 44*, NPY2 pot ag -21, NPY Y2 blocker 28*, NPY1 pot ag -17, PGE2 EP2 inh 10 and EP2 mod 13.
Screening CCN(CC)c1nc2cc(C)ccc2cc1/C=C(\C#N)C(N)=O returned NPY-Y1 antag -2, NPY2 pot ag 8, NPY1 pot ag -5, PGE2 EP2 inh 6 and EP2 mod 63*.
For Cc1ccc(S(=O)(=O)/N=C(/Nc2nc(C)cc(C)n2)N2CCOCC2)cc1 the results were NPY-Y1 antag 25*, NPY2 pot ag -6, NPY Y2 blocker -3, NPY1 pot ag 0 and PGE2 EP2 inh 8.
`CC(C)(C)NCC(O)COCc1ccc(Cl)cc1` (centres undefined) gave NPY-Y1 antag -5, NPY2 pot ag 68*, NPY Y2 blocker 0, NPY1 pot ag 73*, PGE2 EP2 inh 8 and EP2 mod 6.
`N#C[C@H](c1ccccc1)N1CCCN([C@@H](C#N)c2ccccc2)C1c1ccccc1O` (some centres undefined) gave PGE2 EP2 inh 43* and EP2 mod 4.
COc1ccc(C(=O)[C@H](Br)[C@H](Br)C(=O)O)cc1 was read as PGE2 EP2 inh 42* and EP2 mod -16.
For CC(C)n1c(NN)nc2c1c(=O)n(C)c(=O)n2C the results were PGE2 EP2 inh 14 and EP2 mod -29.
For COc1ccc(OC)c(Nc2nc(NCCC(C)C)nc(N)c2[N+](=O)[O-])c1 the results were NPY2 pot ag 1, NPY1 pot ag 2, PGE2 EP2 inh 8 and EP2 mod 63*.
Screening CC1CC(=O)NN=C1c1ccc(N(C)C)c([N+](=O)[O-])c1 (centres undefined) returned NPY-Y1 antag 78*, NPY2 pot ag -43, NPY Y2 blocker 94*, NPY1 pot ag -88, PGE2 EP2 inh 8 and EP2 mod 40.
Screening O=C(CSc1nnc(-c2ccncc2)n1-c1ccc(Cl)cc1)Nc1cccc(O)c1 returned PGE2 EP2 inh 14 and EP2 mod -34.
Screening COc1ccc(NC(=O)CSc2cc(C)c3ccc(C)c(C)c3n2)cc1 returned PGE2 EP2 inh 10 and EP2 mod -18.
For COc1ccc(C[C@H]2CN3C(=NC[C@@H]3C(C)C)N2CCNC(=O)CCC2CCCCC2)cc1 the results were NPY-Y1 antag 3, NPY2 pot ag -3, NPY1 pot ag -1 and EP2 mod 0.
`Cc1c(NS(=O)(=O)c2cccc(C(=O)NCc3ccccc3)c2)c(=O)n(-c2ccccc2)n1C` gave NPY-Y1 antag 7, NPY2 pot ag -9, NPY Y2 blocker 0, NPY1 pot ag 0 and EP2 mod -20.
